According to ChEMBL document CHEMBL4152263, “Novel anticancer hybrids from diazen-1-ium-1,2-diolate nitric oxide donor and ROS inducer plumbagin: Design, synthesis and biological evaluations” (Eur J Med Chem, 2018):
Active and inactive are the calls of the source. The rule behind the calls is not given here.

Key:
MDA-MB-231 [1] = assay: Cytotoxicity against human MDA-MB-231 cells assessed as growth inhibition at 40 uM after 48 hrs by MTT assay relative to control; format: functional; conditions: MDA-MB-231, 48 h, read-out: GI
How it was run: (§1)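 Single-concentration MTT screen. Cells were seeded, allowed to adhere for 24 h, and exposed to compound for 48 h. MTT (5 mg/mL) was added for the last 4 h, then DMSO, with absorbance read at 570 nm. Result is inhibition rate (%) at the stated concentration; mean of three independent experiments.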

HepG2 [2] = assay: Cytotoxicity against human HepG2 cells assessed as growth inhibition at 40 uM after 48 hrs by MTT assay relative to control; format: functional; conditions: HepG2, 48 h, read-out: GI; how it was run: as §1
A549 [3] = assay: Cytotoxicity against human A549 cells assessed as growth inhibition at 40 uM after 48 hrs by MTT assay relative to control; format: functional; conditions: A549, 48 h, read-out: GI; how it was run: as §1
[4] = Drug metabolism in human A549 cells assessed as nitric oxide production at 5 uM after 24 hrs by Griess assay; format: ADME, cell-based; conditions: a549, 24 h
How it was run: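 A549 cells were plated at 5.0 × 10^4/ml and treated in triplicate with compound at 5 μM for varying times up to 24 h. NO release was quantified as nitrite plus nitrate by Griess assay (commercial kit); mean ± SD, n = 3.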

[5] = Drug metabolism in human A549 cells assessed as nitric oxide production at 5 uM after 24 hrs in presence of nitric oxide scavenger carboxy-PTIO by Griess assay; format: ADME, cell-based; conditions: a549, 24 h
How it was run: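 A549 cells were pre-incubated with the NO scavenger carboxy-PTIO (50 μM) for 1 h, then treated with compound (5 μM) for 24 h. Proliferation was read by MTT and NO by Griess assay (nitrite/nitrate); mean ± SD of three independent experiments.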

MDA-MB-231 [6] = assay: Cytotoxicity against human MDA-MB-231 cells assessed as growth inhibition at 10 uM after 48 hrs by MTT assay relative to control; format: functional; conditions: MDA-MB-231, 48 h, read-out: GI; how it was run: as §1
A549 [7] = assay: Cytotoxicity against human A549 cells assessed as growth inhibition at 10 uM after 48 hrs by MTT assay relative to control; format: functional; conditions: A549, 48 h, read-out: GI; how it was run: as §1
HepG2 [8] = assay: Cytotoxicity against human HepG2 cells assessed as growth inhibition at 10 uM after 48 hrs by MTT assay relative to control; format: functional; conditions: HepG2, 48 h, read-out: GI; how it was run: as §1
MDA-MB-231 [9] = assay: Cytotoxicity against human MDA-MB-231 cells assessed as growth inhibition after 48 hrs by MTT assay; format: functional, cell-based; conditions: MDA-MB-231, 48 h
How it was run: (§2)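 Cells seeded at 5.0 × 10^4/ml and left 24 h to adhere, then exposed to a range of test-compound concentrations for 44 h. MTT (5 mg/mL) was added for a further 4 h at 37 °C. Supernatant was removed, DMSO added, and OD read at 570 nm. IC50 after 48 h total exposure; mean ± SD, n = 3.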

HepG2 [10] = assay: Cytotoxicity against human HepG2 cells assessed as growth inhibition after 48 hrs by MTT assay; format: functional, cell-based; conditions: HepG2, 48 h; how it was run: as §2
A549 [11] = assay: Cytotoxicity against human A549 cells assessed as growth inhibition after 48 hrs by MTT assay; format: functional, cell-based; conditions: A549, 48 h; how it was run: as §2
HCT-116 = assay: Cytotoxicity against human HCT116 cells assessed as growth inhibition after 48 hrs by MTT assay; format: functional, cell-based; conditions: HCT-116, 48 h; how it was run: as §2
HK-2 = assay: Cytotoxicity against human HK2 cells assessed as growth inhibition after 48 hrs by MTT assay; format: cell-based; conditions: HK-2, 48 h; how it was run: as §2
WRL68 = assay: Cytotoxicity against human WRL68 cells assessed as growth inhibition after 48 hrs by MTT assay; format: cell-based; conditions: WRL68, 48 h; how it was run: as §2
A549 [12] = assay: Induction of reactive oxygen species formation in human A549 cells at 5 uM after 24 hrs by DCFH-DA probe-based flow cytometric analysis relative to control; format: functional
A549 [13] = assay: Induction of apoptosis in human A549 cells assessed as early apoptotic cells at 1 uM after 24 hrs by FITC-annexin V/propidium iodide staining-based flow cytometric analysis (reference value: 1.87%); format: functional
A549 [14] = assay: Induction of apoptosis in human A549 cells assessed as late apoptotic cells at 1 uM after 24 hrs by FITC-annexin V/propidium iodide staining-based flow cytometric analysis (reference value: 0.36%); format: functional
A549 [15] = assay: Induction of apoptosis in human A549 cells assessed as necrotic cells at 1 uM after 24 hrs by FITC-annexin V/propidium iodide staining-based flow cytometric analysis (reference value: 0.055%); format: functional
A549 [16] = assay: Induction of apoptosis in human A549 cells assessed as viable cells at 1 uM after 24 hrs by FITC-annexin V/propidium iodide staining-based flow cytometric analysis (reference value: 97.7%); format: functional; conditions: A549, 24 h, read-out: Activity
A549 [17] = assay: Induction of apoptosis in human A549 cells assessed as early apoptotic cells at 2 uM after 24 hrs by FITC-annexin V/propidium iodide staining-based flow cytometric analysis (reference value: 1.87%); format: functional
A549 [18] = assay: Induction of apoptosis in human A549 cells assessed as late apoptotic cells at 2 uM after 24 hrs by FITC-annexin V/propidium iodide staining-based flow cytometric analysis (reference value: 0.36%); format: functional
A549 [19] = assay: Induction of apoptosis in human A549 cells assessed as necrotic cells at 2 uM after 24 hrs by FITC-annexin V/propidium iodide staining-based flow cytometric analysis (reference value: 0.055%); format: functional
A549 [20] = assay: Induction of apoptosis in human A549 cells assessed as viable cells at 2 uM after 24 hrs by FITC-annexin V/propidium iodide staining-based flow cytometric analysis (reference value: 97.7%); format: functional; conditions: A549, 24 h, read-out: Activity
A549 [21] = assay: Induction of apoptosis in human A549 cells assessed as early apoptotic cells at 4 uM after 24 hrs by FITC-annexin V/propidium iodide staining-based flow cytometric analysis (reference value: 1.87%); format: functional
A549 [22] = assay: Induction of apoptosis in human A549 cells assessed as late apoptotic cells at 4 uM after 24 hrs by FITC-annexin V/propidium iodide staining-based flow cytometric analysis (reference value: 0.36%); format: functional
A549 [23] = assay: Induction of apoptosis in human A549 cells assessed as necrotic cells at 4 uM after 24 hrs by FITC-annexin V/propidium iodide staining-based flow cytometric analysis (reference value: 0.055%); format: functional
A549 [24] = assay: Induction of apoptosis in human A549 cells assessed as viable cells at 4 uM after 24 hrs by FITC-annexin V/propidium iodide staining-based flow cytometric analysis (reference value: 97.7%); format: functional; conditions: A549, 24 h, read-out: Activity
A549 [25] = assay: Induction of apoptosis in human A549 cells assessed as increase in late apoptotic cells after 24 hrs by FITC-annexin V/propidium iodide staining-based flow cytometric analysis; format: functional, cell-based
A549 [26] = assay: Cytotoxicity against human A549 cells assessed as growth inhibition at 5 uM after 24 hrs in presence of nitric oxide scavenger carboxy-PTIO by MTT assay

| SMILES | inhibition of growth at 10 µM (MDA-MB-231 [6]) | inhibition of growth at 10 µM (A549 [7]) | inhibition of growth at 10 µM (HepG2 [8]) | IC50 (MDA-MB-231 [9]) | IC50 (HepG2 [10]) | IC50 (A549 [11]) | IC50 (HCT-116) | IC50 (HK-2) | IC50 (WRL68) | other results |
| --- | --- | --- | --- | --- | --- | --- | --- | --- | --- | --- |
| CC1=C(CCC(=O)O)C(=O)c2c(O)cccc2C1=O | – | – | – | – | – | – | – | – | – | inhibition of growth at 40 µM (MDA-MB-231 [1]): 8.7%; inhibition of growth at 40 µM (HepG2 [2]): 25.3%; inhibition of growth at 40 µM (A549 [3]): 12.3% |
| CC1=C(CCCC(=O)OCO/[N+]([O-])=N/N2CCOCC2)C(=O)c2c(O)cccc2C1=O | 88.3% | 91.2% | 75.4% | 4.12 µM | 5.52 µM | 3.48 µM | 4.21 µM | 23.5 µM | > 40 µM | Drug metabolism [4]: Metabolite_Detected; Drug metabolism [5]: Metabolite_Notdetected; fold change (FC) (A549 [12]): 1.64; Activity (A549 [13]): 2.09%; Activity (A549 [14]): 4.18%; Activity (A549 [15]): 1.56%; viability at 1 µM (A549 [16]): 92.2%; Activity (A549 [17]): 3.74%; Activity (A549 [18]): 10.1%; Activity (A549 [19]): 6.53%; viability at 2 µM (A549 [20]): 79.6%; Activity (A549 [21]): 6.93%; Activity (A549 [22]): 30.3%; Activity (A549 [23]): 17.3%; viability at 4 µM (A549 [24]): 45.4%; Activity (A549 [25]): Dose-dependent effect; growth inhibition (GI) (A549 [26]): inactive |
| CC1=C(CCCC(=O)OCCO/[N+]([O-])=N/N2CCOCC2)C(=O)c2c(O)cccc2C1=O | 26.2% | 23.7% | 25% | – | – | – | – | – | – | – |
| CC1=C(CCCC(=O)OCO/[N+]([O-])=N/N2CCCCC2)C(=O)c2c(O)cccc2C1=O | 83.6% | 86.7% | 80.3% | 4.92 µM | 6.68 µM | 4.27 µM | 5.26 µM | 17.7 µM | > 40 µM | Drug metabolism [4]: Metabolite_Detected; Drug metabolism [5]: Metabolite_Notdetected; growth inhibition (GI) (A549 [26]): inactive |
| [O-]/[N+](=N\OCCl)N1CCOCC1 | 13.3% | 19.1% | 16.4% | – | – | – | – | – | – | – |
| CC1=C(CCC(=O)OCO/[N+]([O-])=N/N2CCCCC2)C(=O)c2c(O)cccc2C1=O | 40.1% | 45% | 35.1% | 11.7 µM | 14.4 µM | 10.8 µM | 20.2 µM | 27.7 µM | 28.2 µM | – |
| CC1=C(CCCC(=O)OCO/[N+]([O-])=N/N2CCCC2)C(=O)c2c(O)cccc2C1=O | 70.8% | 65.6% | 69.7% | 6.97 µM | 7.12 µM | 9.24 µM | 9.32 µM | 18.1 µM | 16.6 µM | – |
| [O-]/[N+](=N\OCCl)N1CCCCC1 | 11.4% | 10.8% | 17.6% | – | – | – | – | – | – | – |
